Fewer inactive variants are shown than the library holds.

B1: tRNA (parent)
chain: GUUCCGUUGGCGUAAUGGUAACGCGUCUCCCUCCUAAGGAGAAGACUGCGGGUUCGAGUCCCGUACGGAACG

The data set covers variants of B1. The data set can be described thus: yeast fitness relative to wild type (ratio to wild type); higher = fitter; tRNA-Arg(CCU), competitive growth, 37 C, YPD. The method, boiled down: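 Variants of the tRNA-Arg(CCU) gene were chemically synthesised with a 3% per-site mutation rate across 69 sites and placed at the native genomic locus in Saccharomyces cerevisiae. Six parallel replicates of the pooled strains were competed in YPD at 37°C for 24 hours, and gene amplicons from the start and end populations were read by 100-nucleotide paired-end sequencing. Darwinian fitness relative to wild type was derived from changes in genotype frequencies. Genotypes required ≥ 100 starting reads, and estimates < 0.5 were set to 0.5.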
Regarding GUUCCGUUAGCGUAAUGGUAACGCCUCUCCCUCCUAAGGAGAAGACUGCGGGUUCGAGUGCCGUACGGAACG, the yeast fitness was ≤ 0.5. The value for GUUCCGUUAGCGAAAUGGUAACGCGUCUCCCUCCUAAGGAGAAGACAGCGGGUUCGAGUACCGUACGGAACG was ≤ 0.5; that for GUUCCGUUAGCGUAACGGUAACGCGUCUCCCUCCUAAGGAGAAGACUGCGGGUUCGGGUCCCGUACGGAACG was 0.598. The value for GUUCCGUUAGCGCAAUGGUAACGCGUCUGCCUCCUAAGGAGAAGACUGCGGGUUCGAGUCCCGUACGGAACG was ≤ 0.5; that for GUUCCGUUAGCGUAAUGGUAACGCGUCUCCCUCCUAAGGAGAAGACUGCGAGUUCGGGUCCCGUACGGAACG was ≤ 0.5. As for GUUCCGUUAGCGUAAUGGUAACGCGUCUCCCUCCUAAGGAGAAGACUCCGGGUUCGAGUCCCGUACGCAACG, the yeast fitness came to 0.603. For the variant GUUCCGUUAGCGUAAUGGUAACACGUAUCCCUCCUAAGGAGAAGACUGCGGGUUCGAGUCCCGUACGGAACG, the yeast fitness was ≤ 0.5. With GUUCCGUUAGCGUAAUGGUAACGCGUCUCCCUCCUAAGGAAAAGACUGCGGGUUCGAGUCCCGUACGGCACG, the yeast fitness is 0.558. For the variant GUUCCGUUAGCGUAAUGGUAACGCAUCUCCCUCCUAAGGAGAAGACUGCGGGUUCGAGUCACGUACGGAACG, the yeast fitness was ≤ 0.5. The figure for GUUCCGUUAGCGUAAUGGUAACGCGUCUCCCUCCUAAGGAGAAGACUGCGGGUUCGAAUCCCGUACAGAACG is 0.959; for GUUCCGUUAGCGUAAUGGUAACACGUAUCCCUCCUAAGGAGAAGACUGCGGGUUCGAGUCCCGUACCGAACG it is ≤ 0.5. The value for GUUCCGUUAGCGUAAUGGUAACGCGUCUCCCUCCUAAGGACAAGACUGCGGGUUCGAGUCCCGUACGGAACG was 0.899. GUUCCGUUAGCGUAAUGGUAACUCGUCUCCCUCCUAAGGAGCAGACUGCGGGUUCGAGUCCCGUACGGAACG: the yeast fitness is ≤ 0.5. GUUCCGUUAGCGCAAUGGCAACGCGUCUCCCUCCUAAGGAGAAGACUGCGGGUUCGAGUCCCGUACGGAACG: the yeast fitness is 0.907. As for GUUCCGUUAGCGUAAUGGUAACGCAUCUCCCUCCUAAGGAGAAGACUGCGGGUUCGAGUCCCGUACGGAACG, the yeast fitness stood at 0.978.

For the variant GUUCCGUUAGCGUAAUGGUAACGCGUCUCCCUCCUAAGCAGACGACUGCGGGUUCGCGUCCCGUACGGAACG, the yeast fitness is ≤ 0.5. The figure for GUUCCGUUAGCGUAACGGUGACGCGUCUCCCUCCUAAGGAGGAGACUGCGGGUUCGAGUCCCGUACGUAACG is ≤ 0.5; for GUUCCGUUAGCGUAAUGGUAACGCAUCUCCCUCCGAAGGAGAAGACUGCGGGUUCGAGUCCCGUACGGAACG it is ≤ 0.5; for GUUCCGUUAGCGUAAUGGUAACACGUCUCCCUCCUAAGGAGAAGACUGCGGGUUCGAGUCCCGUACGGAACG it is 0.825. The figure for GUUCCGUUAGCGUAACGGUAACGCGUCUCCCUCCUAAGGAGAAGACUGCGGGUUCGAGUCCCGUACGGCACG is 0.763; for GUUCCGUUAGCGCAAUGGUAACGCGUCUCCCUCCUAAGGAGAAGACUGCGGGUUCGAGUCCCGUACGGAACG it is 0.893. On to GUUCCGUUAGCGUAAUGGUAACGCGUCUCCCUCCUAAGGAGAAGACUGCGGGUUCUAAUCCCGUACGGAACG, for which the yeast fitness came to 0.563.

GUUCCGUUAGCGAAAUGGUAACGCGUCUCCCUCCUAAGGAGAAGAUUGCGGGUUCGAGUCCCGUACGGAACG: the yeast fitness worked out at 0.708. Take GUUCCGUUAGCGUAAUGGUAACGCGUCUCCCUCCUAAGCAGAAGACUGCGGGUUCGAGUCCCGUAUGGAACG: the yeast fitness is 0.606. The value for GUUCCGUUAGCGUAAUGGUAACGCGUCUCCCUCCUAAGGAGAAGACUGCGGAUUCUAGUCCCGUACGGAACG was ≤ 0.5. Consider GUUCCGUUAGCGUAAUGGUAACGCCGCUCCCUCCUAAGGAGAAGAGUGCGGGUUCGAGUCCCGUACGGAUCG, for which the yeast fitness is ≤ 0.5.

Consider GUUCCGUUAGCGUAAUGGUAACGCGUCUCCCUCCUAAGGAGAAGACUGCGGGUUCGAGUCCCGUACGCAACG, for which the yeast fitness worked out at 0.857. The value for GUUCCGUUAGCGUAAUGGUAACGCGUCUCCCUCCUAAGGAGAAGACUGCGGGUUCGAUUCCCGUACGGAGCG was 0.984; that for GUUCCGUUAGCGUAAUGGUAACGCAUCUCCCUCCUAAGGAGAAGACUGUGGGUUCGAGUCCCGUACGGAACG was 0.773; that for GUUCCGUUAGCGUAAUGGUAACGCGUCUCCCUCCUAAGGAGAAGACUGCGGGUUCCAGUCCCGUACGGAACG was 0.563. The value for GUUCCGUUAGCGUAAAGGUAACCAGUCGCCCUCUUAUGGAGAAGACUGCGGGUUCGAGUCCCGUACGGAACG was ≤ 0.5; that for GUUCCGUUAGCGUAAUGGUAACGCGUCUCCCUCCUAAGGAGAAGACUCCGGGGUCGAGUCCCGUACGGAACG was ≤ 0.5; that for GUUCCGUUAGCGAAAUGGCAACGCGUCUCUCUCCUAAGGAGAAGACUGCGGGUUCGAGUCACGUACGGAACG was ≤ 0.5. Regarding GUUCCGUUAGCGUAAUGGUAACGCGUCUCCCUCCUAAGAAGAAGACUGCGGGUUCGAGUCCCCUACGGAACG, the yeast fitness was found to be 0.556.

GUUCCGUUAGCGUAAUGGUAACGCGUCUCCCUCCUAAGGAGAAGACUCCGGGUUCGAGUCCCGUACGGAACG: the yeast fitness came to 0.985.

As for GUUCCGUUAGCGUAAUGGUAACGCGUCUCCCUCCUAAGGAGAAGACUACGGGUUCGAGUCCCGUACGGAACG, the yeast fitness came to 0.955. On to GUUCCGUUAGCGUAAUGGUAACGCGUCUCCCUCCUAAGGAGAAAACUGCGGGUUAGUGUCCCGUACGGAACG, for which the yeast fitness was ≤ 0.5.

Source of the values: the RNAGym collection of RNA variant scans (doi:10.1126/science.aae0568).
